Results on 38 compounds are retold here after ChEMBL document CHEMBL1140407, “Design and synthesis of tricyclic corticotropin-releasing factor-1 antagonists” (J Med Chem, 2005).

pIC50, pKi: −log10 of the molar value.

For assay [1], the target named is T1, Corticotropin-releasing factor receptor 1 (Homo sapiens, UniProt P34998).
T1 sequence (P34998 whole entry): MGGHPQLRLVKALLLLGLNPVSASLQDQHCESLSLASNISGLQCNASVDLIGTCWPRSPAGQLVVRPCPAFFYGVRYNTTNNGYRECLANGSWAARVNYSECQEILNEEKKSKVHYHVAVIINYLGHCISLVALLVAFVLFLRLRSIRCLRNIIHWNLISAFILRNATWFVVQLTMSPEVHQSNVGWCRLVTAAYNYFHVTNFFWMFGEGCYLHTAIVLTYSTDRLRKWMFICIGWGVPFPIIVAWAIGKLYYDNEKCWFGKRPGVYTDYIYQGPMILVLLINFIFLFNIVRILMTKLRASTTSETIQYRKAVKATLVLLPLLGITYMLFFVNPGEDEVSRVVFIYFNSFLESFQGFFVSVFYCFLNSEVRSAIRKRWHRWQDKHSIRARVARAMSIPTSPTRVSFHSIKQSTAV
The experiment in a line: Binding affinity for human corticotropin releasing factor receptor 1 expressed in LtK- cells using [125I]sauvagine. In kind it is cell-based. Put shortly: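 Buffer: DPBS with 10 mM MgCl2 and 2 mM EGTA, pH 7.4. Competitor 10 pM to 1 µM, run in duplicate, 2 h at room temperature. Bound ligand separated by vacuum filtration and counted by gamma counter. Nonspecific binding taken with excess unlabeled sauvagine. Ki from nonlinear curve fitting.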

For another assay, the species on record is Rattus norvegicus. Nature of the assay: In vitro Inhibition of CRF-stimulated ACTH release in rat anterior pituitary cells, upon 9 min incubation at 37 degree C. To be noted: Pituitary gland cell, 4 h, in the assay text read “4 h incubation” for “9 min incubation”. Type of assay: functional, cell-based. The method in brief:
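Pituitaries from 7-week-old female Sprague Dawley rats digested with collagenase (1.5 h, 37 °C), then neuraminidase (9 min, 37 °C). Cells cultured 2-3 days in 3% FCS/BBM-T at 40,000 cells/well. Antagonist (1 pM to 1 µM) added with 0.5 nM r/hCRF in BBM-T for 4 h at 37 °C. Medium ACTH measured by RIA.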

The target in assay [2] is T1, Corticotropin-releasing factor receptor 1. Nature of the assay: In vitro inhibition of CRF-stimulated cAMP production in cell membranes expressing human CRF1 receptor. In kind it is functional, cell-based. To be noted: in the assay text read “whole cells” for “cell membranes”. Put shortly: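 Live whole L-hCRF1 cells (LtK- cells expressing human CRF1 receptor) were plated at 100 000 cells/well the day before and washed with DPBS. Buffer was DMEM without phenol red with 1 mM IBMX. CRF plus antagonist at various concentrations were added for 30 min at 37 °C in 5% CO2. Total cAMP was read by chemiluminescent immunoassay and IC50 was obtained by nonlinear curve fitting.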

The term pKi denotes the Ki on a negative log10 scale, so that one unit is a factor of ten. Compound `CCCC(CCC)N1CCn2nc(-c3ccc(Cl)cc3Cl)c3nc(C)cc1c32` showed a negative logarithm of the Ki (pKi) in assay [1] of 8.30. Turning to `CC[C@H]1Cn2nc(-c3ccc(Cl)cc3C)c3nc(C)cc(c32)N1CC1CC1`, the pKi in assay [1] was 8.10. With `CC[C@H]1Cn2nc(-c3ccc(Cl)cc3C(F)(F)F)c3nc(C)cc(c32)N1CC1CC1`, the pKi in assay [1] is 7.70. Compound `CC[C@H]1Cn2nc(-c3ccc(C(F)(F)F)cc3Cl)c3nc(C)cc(c32)N1CC1CC1` showed a pKi in assay [1] of 8.40. In assay [1], `CC[C@H]1Cn2nc(-c3ccc(C)cc3Cl)c3nc(C)cc(c32)N1CC1CC1` had a pKi of 8.20. On the same count and under the same terms, the value for `CC[C@H]1Cn2nc(-c3ccc(Cl)cc3Cl)c3nc(C)cc(c32)N1CC(C)C` was 7.80; that for `CC[C@H]1Cn2nc(-c3ccc(Cl)cc3Cl)c3nc(C)cc(c32)N1CC` was 7.20; that for `CCCCC(CCCC)N1CCn2nc(-c3ccc(Cl)cc3Cl)c3nc(C)cc1c32` was 8.30.

As to `Cc1cc2c3c(n1)c(-c1ccc(Cl)cc1Cl)nn3C[C@H](C)N2CC1CC1`, the negative-log Ki (pKi) in assay [1] is 8.10.

For the compound `CC[C@H]1Cn2nc(-c3ccc(OC)cc3C)c3nc(C)cc(c32)N1CC1CC1`, the pKi in assay [1] is 8.00. Compound `CC[C@@H]1Cn2nc(-c3ccc(Cl)cc3Cl)c3nc(C)cc(c32)N1CC1CC1` had a pKi in assay [1] of 6.90. `CC[C@H]1Cn2nc(-c3ccc(C(=O)OC)cc3Cl)c3nc(C)cc(c32)N1CC1CC1` had a pKi in assay [1] of 6.80.

For the compound `CC[C@H]1Cn2nc(-c3ccc(Cl)cc3Cl)c3nc(C)cc(c32)N1CCOC`, the pKi in assay [1] is 7.30. `CC[C@H]1Cn2nc(-c3ccc(Cl)cc3Cl)c3nc(C)cc(c32)N1` had a pKi in assay [1] of 6.10.

`CC[C@H]1Cn2nc(-c3ccc(C(C)C)cc3C(F)(F)F)c3nc(C)cc(c32)N1CC1CC1` gave a pKi in assay [1] of 8.10. Same read-out and setting: the value for `CC[C@H]1Cn2nc(-c3ccc(OC)cc3Cl)c3nc(C)cc(c32)N1CC1CC1` was 8.40. Compound `CC[C@H]1Cn2nc(-c3ccc(F)cc3Cl)c3nc(C)cc(c32)N1CC1CC1` showed a pKi in assay [1] of 7.90.

In turn, `CCCCN1c2cc(C)nc3c(-c4ccc(Cl)cc4Cl)nn(c23)C[C@@H]1CC` showed a pKi in assay [1] of 8.20.

`Cc1cc2c3c(n1)c(-c1ccc(Cl)cc1Cl)nn3CCN2C1CCCCC1` showed a negative logarithm of the Ki (pKi) in assay [1] of 6.80. In turn, `CCCN1c2cc(C)nc3c(-c4ccc(Cl)cc4Cl)nn(c23)C[C@@H]1CC` gave a pKi in assay [1] of 7.50. Same read-out and setting: with `Cc1cc2c3c(n1)c(-c1ccc(Cl)cc1Cl)nn3CCN2C(C)C` the figure was 7.10; with `Cc1cc2c3c(n1)c(-c1ccc(Cl)cc1Cl)nn3C[C@H](c1ccccc1)N2CC1CC1`, 8.00. Still for that read-out and setting: with `CC[C@H]1Cn2nc(-c3ccc(Cl)cc3Cl)c3nc(C)cc(c32)N1Cc1ccccc1` the figure was 6.80; with `CC[C@H]1Cn2nc(-c3ccc(Cl)cc3OC)c3nc(C)cc(c32)N1CC1CC1`, 7.60. On the same count and under the same terms, the value for `CC[C@H]1Cn2nc(-c3ccc(C(F)(F)F)cc3C(F)(F)F)c3nc(C)cc(c32)N1CC1CC1` was 8.10; that for `Cc1cc2c3c(n1)c(-c1ccc(Cl)cc1Cl)nn3CCN2CC1CC1` was 7.10. The compound `Cc1cc2c3c(n1)c(-c1ccc(Cl)cc1Cl)nn3CCN2CC(C)C` had a pKi in assay [1] of 6.40.

On to `Cc1cc2c3c(n1)c(-c1ccc(Cl)cc1Cl)nn3C[C@H](C(C)C)N2CC1CC1`, for which the pKi in assay [1] was 8.30. On the same count and under the same terms, the value for `CC[C@H]1Cn2nc(-c3ccc(OC)cc3C(F)(F)F)c3nc(C)cc(c32)N1CC1CC1` was 8.10. The same measure, in the same setting: with `CCC[C@H]1Cn2nc(-c3ccc(Cl)cc3Cl)c3nc(C)cc(c32)N1CC1CC1` the figure was 8.40; with `CC[C@H]1Cn2nc(-c3ccc(Cl)cc3Cl)c3nc(C)cc(c32)N1CC1CCC1`, 7.70. On the same count and under the same terms, the value for `CC[C@H]1Cn2nc(-c3ccc(Cl)cc3F)c3nc(C)cc(c32)N1CC1CC1` was 7.30. By pIC50 is commonly meant the negative decadic logarithm of the IC50, by convention in mol/L. Regarding `CC[C@H]1Cn2nc(-c3ccc(Cl)cc3Cl)c3nc(C)cc(c32)N1CC1CC1`, the values for the pIC50 (in the assay filed under Rattus norvegicus; in assay [2]) were 6.90 and 7.10, respectively.

`CC[C@H]1Cn2nc(-c3ccc(C)cc3C)c3nc(C)cc(c32)N1CC1CC1` had a pKi in assay [1] of 7.90. Consider `CCC(CC)N1CCn2nc(-c3ccc(Cl)cc3Cl)c3nc(C)cc1c32`, for which the pKi in assay [1] is 8.40.

On to `CCC(COC)N1CCn2nc(-c3ccc(Cl)cc3Cl)c3nc(C)cc1c32` (centres undefined), for which, in assay [1], the pKi was 7.20. On the same count and under the same terms, with `CCCN(CC1CC1)c1cc(C)nc2c(-c3ccc(Cl)cc3Cl)nn(C)c12` the figure was 8.80. Same read-out and setting: the value for `CCCCN(CC)c1nc(C)nc2c1c(C)c(C)n2-c1c(C)cc(C)cc1C` [ANTALARMIN] was 8.60.
